Columns and labels:
[1] = target: T1, Potassium voltage-gated channel subfamily A member 3 (Homo sapiens, UniProt P22001); assay: Inhibition of Kv1.3 ion channel. Measured in the Rb_Kv assay: [86Rb+] efflux from CHO cells stably transfected with Kv1.3 channel.; type: functional, cell-based
[2] = Inhibition of DiTc binding to Kv1.x channel in human brain membranes; type: cell membranes, Membrane
In short: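 Displacement of diTC (C20-C29 ditritio-correolide) binding to human brain membranes carrying Kv1.x channels, primarily heteromultimeric Kv1.1/Kv1.2.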

[3] = target: T1, Potassium voltage-gated channel subfamily A member 3; assay: Inhibition of DiTc binding to Kv1.3 channel in human brain membranes; type: cell membranes, Membrane
[4] = target: T1, Potassium voltage-gated channel subfamily A member 3; assay: Inhibition of [86Rb+] efflux from CHO cells stably transfected with Kv1.3 channel; type: functional, cell-based

T1 sequence (P22001 whole entry): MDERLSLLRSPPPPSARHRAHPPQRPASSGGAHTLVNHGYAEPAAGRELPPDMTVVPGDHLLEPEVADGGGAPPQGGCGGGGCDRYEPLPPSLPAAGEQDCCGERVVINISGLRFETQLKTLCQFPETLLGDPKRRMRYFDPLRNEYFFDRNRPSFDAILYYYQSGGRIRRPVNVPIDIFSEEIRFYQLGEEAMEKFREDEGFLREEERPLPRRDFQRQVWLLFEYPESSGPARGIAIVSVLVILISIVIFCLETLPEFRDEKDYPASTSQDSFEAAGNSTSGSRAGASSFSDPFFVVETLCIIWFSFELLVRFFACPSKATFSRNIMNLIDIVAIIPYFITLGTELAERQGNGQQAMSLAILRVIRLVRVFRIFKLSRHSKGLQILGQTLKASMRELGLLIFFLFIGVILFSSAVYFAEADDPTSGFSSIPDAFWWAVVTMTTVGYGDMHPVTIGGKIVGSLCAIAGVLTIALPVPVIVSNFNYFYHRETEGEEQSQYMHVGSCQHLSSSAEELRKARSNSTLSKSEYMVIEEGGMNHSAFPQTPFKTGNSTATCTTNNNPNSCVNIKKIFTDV

| Structure (SMILES) | IC50 [1] [nM] | further results |
| --- | --- | --- |
| C=CCNC(=O)O[C@H]1CC[C@@](CNC(=O)c2cccc3c2OCC3)(c2ccccc2)CC1 | 3730 |  |
| CNC(=O)O[C@H]1CC[C@](CNC(=O)c2ccccc2OC)(c2ccccc2)CC1 |  | IC50 [2]: 104 nM; IC50 [3]: 99 nM; IC50 [4]: 150 nM |
| C=CCNC(=O)N[C@H]1CC[C@](CNC(=O)c2ccccc2OC)(c2ccccc2)CC1 |  | IC50 [2]: 125 nM; IC50 [3]: 80 nM; IC50 [4]: 140 nM |
| COc1cccc(C(=O)NCC2(c3ccccc3)CCC(=O)CC2)c1 | > 30000 |  |
| C=CCNC(=O)O[C@H]1CC[C@](CNC(=O)c2ccccc2OC)(c2ccccc2)CC1 |  | IC50 [2]: 170 nM; IC50 [3]: 140 nM; IC50 [4]: 130 nM |
| COc1ccccc1C(=O)NC[C@]1(c2ccccc2)CC[C@@H](OC(=O)NC(C)C)CC1 | 75 |  |
| COc1ccccc1C(=O)NC[C@]1(c2ccccc2)CC[C@@H](NC(=O)c2ccccc2Br)CC1 | 2790 |  |
| CCCNC(=O)O[C@H]1CC[C@](CNC(=O)c2ccccc2OC)(c2ccccc2)CC1 |  | IC50 [2]: 76 nM; IC50 [3]: 79 nM; IC50 [4]: 100 nM |
| CCCNC(=O)O[C@H]1CC[C@@](CNC(=O)c2ccccc2OC)(c2ccccc2)CC1 |  | IC50 [2]: 30 nM; IC50 [3]: 5 nM; IC50 [4]: 50 nM |
| COc1ccccc1S(=O)(=O)NCC1(c2ccccc2)CCC(=O)CC1 | > 30000 |  |
| COc1ccc(C(=O)NCC2(c3ccccc3)CCC(=O)CC2)cc1 | 10000 |  |
| C/C=C/C(=O)N[C@H]1CC[C@](CNC(=O)c2ccccc2OC)(c2ccccc2)CC1 | 100 |  |
| COCCNC(=O)O[C@H]1CC[C@](CNC(=O)c2ccccc2OC)(c2ccccc2)CC1 | 140 |  |
| COc1ccccc1C(=O)NC[C@]1(c2ccccc2)CC[C@@H](OC(=O)Nc2ccccc2)CC1 | > 30000 |  |
| C=CCNC(=O)N[C@H]1CC[C@@](CNC(=O)c2ccccc2OC)(c2ccccc2)CC1 |  | IC50 [2]: 120 nM; IC50 [3]: 29 nM; IC50 [4]: 150 nM |
| C=C(C)CNC(=O)O[C@H]1CC[C@@](CNC(=O)c2ccccc2OC)(c2ccccc2)CC1 | 90 |  |
| C=CCOC(=O)N[C@H]1CC[C@](CNC(=O)c2ccccc2OC)(c2ccccc2)CC1 |  | IC50 [2]: 68 nM; IC50 [3]: 72 nM; IC50 [4]: 90 nM |
| COc1ccccc1C(=O)NC[C@]1(c2ccccc2)CC[C@H](OC(=O)Nc2ccccc2)CC1 | 120 |  |
| COCCNC(=O)O[C@H]1CC[C@@](CNC(=O)c2ccccc2OC)(c2ccccc2)CC1 | 140 |  |

| Structure (SMILES) | IC50 [1] [nM] | further results |
| --- | --- | --- |
| COCCCNC(=O)O[C@H]1CC[C@@](CNC(=O)c2ccccc2OC)(c2ccccc2)CC1 | 145 |  |
| C=CCNC(=O)O[C@H]1CC[C@@](CNC(=O)c2cc(Cl)ccc2OC)(c2ccccc2)CC1 | 230 |  |
| C=CCNC(=O)O[C@H]1CC[C@@](CNC(=O)c2cc(F)ccc2O)(c2ccccc2)CC1 | 140 |  |
| C=CCOC(=O)N[C@H]1CC[C@@](CNC(=O)c2ccccc2OC)(c2ccccc2)CC1 | 242 |  |
| C=CCN(C)C(=O)N[C@H]1CC[C@](CNC(=O)c2ccccc2OC)(c2ccccc2)CC1 | 195 |  |
| COc1ccccc1C(=O)NC[C@]1(c2ccccc2)CC[C@H](NC(=O)CCc2ccccc2)CC1 | 120 |  |
| COc1ccccc1C(=O)NC[C@]1(c2ccccc2)CC[C@@H](NC(=O)C=C(C)C)CC1 | 470 |  |
| C=CCN(CC=C)C(=O)O[C@H]1CC[C@](CNC(=O)c2ccccc2OC)(c2ccccc2)CC1 | 205 |  |
| COc1ccccc1C(=O)NC[C@]1(c2ccccc2)CC[C@H](NC(=O)c2ccccc2)CC1 | 75 |  |
| CCC(=O)N[C@H]1CC[C@@](CNC(=O)c2ccccc2OC)(c2ccccc2)CC1 | 210 |  |
| COc1ccccc1C(=O)NC[C@]1(c2ccccc2)CC[C@H](OC(=O)NCCO)CC1 | 95 |  |
| O=C1CCC(CNC(=O)c2ccccc2)(c2ccccc2)CC1 | > 30000 |  |
| C=CCNC(=O)O[C@H]1CC[C@@](CNC(=O)c2ccccc2OC)(c2ccccc2)CC1 |  | IC50 [2]: 112 nM; IC50 [3]: 18 nM; IC50 [4]: 70 nM |
| C=CCNC(=O)O[C@H]1CC[C@@](CNC(=O)c2cccc(Cl)c2O)(c2ccccc2)CC1 | 7200 |  |
| COc1ccccc1C(=O)NC[C@]1(c2ccccc2)CC[C@H](OC(=O)NCCc2ccccc2)CC1 | 420 |  |
| C=CCN(C)C(=O)O[C@H]1CC[C@](CNC(=O)c2ccccc2OC)(c2ccccc2)CC1 | 145 |  |
| CNC(=O)O[C@H]1CC[C@@](CNC(=O)c2ccccc2OC)(c2ccccc2)CC1 |  | IC50 [2]: 33 nM; IC50 [3]: 5 nM; IC50 [4]: 58 nM |
| C=CCNC(=O)O[C@H]1CC[C@@](CNC(=O)c2cccc(Cl)c2OC)(c2ccccc2)CC1 | 8380 |  |

Continued, in another order:

| IC50 [1] [nM] | Structure (SMILES) | further results |
| --- | --- | --- |
| > 30000 | COc1ccccc1C(=O)NCC1CCCCC1 |  |
| 580 | CCOc1ccccc1C(=O)NCC1(c2ccccc2)CCC(=O)CC1 |  |
| 230 | C=CCOC(=O)O[C@H]1CC[C@](CNC(=O)c2ccccc2OC)(c2ccccc2)CC1 |  |
| 120 | C=C(C)CNC(=O)O[C@H]1CC[C@](CNC(=O)c2ccccc2OC)(c2ccccc2)CC1 |  |
| 470 | COc1ccccc1C(=O)NC[C@]1(c2ccccc2)CC[C@@H](NC(C)=O)CC1 |  |
| 320 | C=CCN(C)C(=O)O[C@H]1CC[C@@](CNC(=O)c2ccccc2OC)(c2ccccc2)CC1 |  |
| 1560 | COc1ccccc1C(=O)NC[C@]1(c2ccccc2)CC[C@@H](NC(=O)c2ccccc2)CC1 |  |
| > 30000 | COc1ccccc1C(=O)NC[C@]1(c2ccccc2)CC[C@@H](NC(=O)c2ccc(Br)cc2)CC1 |  |
| 570 | COc1ccccc1C(=O)NC[C@]1(c2ccccc2)CC[C@@H](NC(=O)CCc2ccccc2)CC1 |  |
| > 30000 | COc1ccccc1C(=O)N(C)CC1(c2ccccc2)CCNCC1 |  |
| 130 | COc1ccccc1C(=O)NC[C@]1(c2ccccc2)CC[C@H](NC(=O)Cc2ccccc2)CC1 |  |
| 1050 | COc1ccccc1C(=O)NC[C@]1(c2ccccc2)CC[C@@H](NC(=O)Cc2ccccc2)CC1 |  |
| > 30000 | COc1ccccc1C(=O)N(C)CC1(c2ccccc2)CCC(=O)CC1 |  |
| 90 | CCCCNC(=O)O[C@H]1CC[C@@](CNC(=O)c2ccccc2OC)(c2ccccc2)CC1 |  |
| 135 | COC(=O)N[C@H]1CC[C@@](CNC(=O)c2ccccc2OC)(c2ccccc2)CC1 |  |
| 535 | COc1ccccc1C(=O)NC[C@]1(c2ccccc2)CC[C@H](OC(=O)NCCCc2ccccc2)CC1 |  |

| IC50 [1] [nM] | Structure (SMILES) | further results |
| --- | --- | --- |
| 840 | C=CCN(CC=C)C(=O)O[C@H]1CC[C@@](CNC(=O)c2ccccc2OC)(c2ccccc2)CC1 |  |
| 1700 | COc1ccccc1C(=O)NC[C@]1(c2ccccc2)CC[C@@H](OC(=O)NCc2ccccc2)CC1 |  |
| 130 | COCCCNC(=O)O[C@H]1CC[C@](CNC(=O)c2ccccc2OC)(c2ccccc2)CC1 |  |
| 245 | COc1ccccc1C(=O)NC[C@]1(c2ccccc2)CC[C@H](OC(=O)NCc2ccccc2)CC1 |  |
| 150 | COc1ccccc1C(=O)NC[C@]1(c2ccccc2)CC[C@@H](NC(=O)SC)CC1 |  |
| 310 | COc1ccccc1C(=O)NC[C@]1(c2ccccc2)CC[C@@H](OC(=O)NCCO)CC1 |  |
| > 30000 | COc1ccccc1C(=O)NC[C@]1(c2ccccc2)CC[C@@H](NC(=O)c2cccc(Br)c2)CC1 |  |
| 30000 | O=C1CCC(CNC(=O)c2cccc(Cl)c2)(c2ccccc2)CC1 |  |
| 200 | CCCC(=O)N[C@H]1CC[C@@](CNC(=O)c2ccccc2OC)(c2ccccc2)CC1 |  |
| 200 | COc1ccccc1C(=O)NCC1(c2ccccc2)CCC(=O)CC1 |  |
| 600 | CNc1ccccc1C(=O)NCC1(c2ccccc2)CCC(=O)CC1 |  |
| 325 | C=CCNC(=O)O[C@H]1CC[C@@](CNC(=O)c2cccnc2OC)(c2ccccc2)CC1 |  |
| 140 | CCCCNC(=O)O[C@H]1CC[C@](CNC(=O)c2ccccc2OC)(c2ccccc2)CC1 |  |
| 130 | COc1ccccc1C(=O)NC[C@]1(c2ccccc2)CC[C@H](OC(=O)NC(C)C)CC1 |  |
| 440 | C/C=C/C(=O)N[C@H]1CC[C@@](CNC(=O)c2ccccc2OC)(c2ccccc2)CC1 |  |

From ChEMBL document CHEMBL1136659, “Benzamide derivatives as blockers of Kv1.3 ion channel” (Bioorg Med Chem Lett, 2003)
